A short description of data set [1]: Cytotoxicity against human 184B5 cells after 72 hrs by MTT assay. The format is cell-based. The settings on record: for GI50 at 72 h: 184B5 cells; for LC50 / TGI: 184b5, 72 h. The essentials:
(§1)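 MTT read-out after 72 h exposure at 37 °C in humidified 5% CO2, with five concentrations between 0.01 and 100. GI50 is 50% growth reduction versus untreated controls, TGI is complete growth inhibition, and LC50 is the concentration killing 50% of cells. Minimum three independent experiments.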
In general terms: Tetrazolium dyes change colour on reduction, which living cells bring about.

The test system of the next data set is MCF7. Kind of data set: Cytotoxicity against human MCF7 cells after 72 hrs by MTT assay. The format is functional. The following applies: MCF7, 72 h. The essentials: as §1
Data set [2] can be described thus: Cytotoxicity against human BEAS2B cells after 72 hrs by MTT assay. Type of data set: cell-based, BEAS-2B. The settings on record: for GI50 at 72 h: BEAS2B cells; for LC50 / TGI: beas-2b, 72 h. The essentials:
as §1

In another data set the test system is HT-29. Description: Cytotoxicity against human HT-29 cells after 72 hrs by MTT assay. Type of data set: functional. The following applies: HT-29, 72 h; for CC50: read-out: LC50 (the source's name). The essentials: as §1
The test system of a further data set is CCRF-CEM. Kind of data set: Cytotoxicity against human CCRF-CEM cells after 72 hrs by MTT assay. The format is functional. The settings on record: for CC50: read-out: LC50 (the source's name). A digest of the protocol: as §1
Data set [3] in a line: Cytotoxicity against human HTB-54 cells after 72 hrs by MTT assay. The format is functional. The following applies: HTB-54, 72 h; for CC50: read-out: LC50 (the source's name). The essentials: as §1

For orientation: GI50 means the concentration that inhibits growth by half. A higher GI50 goes with lower sensitivity of the cells. For orientation: LC50 means the concentration lethal to half of the exposed cells or organisms. A high value points to lower toxicity. As a reminder, the TGI is the concentration at which net growth stops. A high value points to less potent growth arrest. `CCCCC[Se]c1nc([Se]CCCCC)c2cccnc2n1`: the results for the 50% growth inhibitory concentration (GI50) at 72 h in data set [1] and in data set [2] were 52.8 µM and above 100 µM, respectively. In addition, the 50% lethal concentration (LC50) in data set [1] was above 100 µM; with MCF7 it was 94.6 µM; in data set [2] it was above 100 µM. Besides, the TGI was above 100 µM in data set [1]; 67.7 µM with MCF7; above 100 µM in data set [2]; above 100 µM in the data set on HT-29; above 100 µM with CCRF-CEM; 60.5 µM in data set [3]. Further, the concentration for 50% growth inhibition (GI50) with MCF7 was 40.8 µM; with HT-29 it was above 100 µM; with CCRF-CEM, above 100 µM; in data set [3], 15.2 µM. In addition, the CC50 (with HT-29; in the data set with CCRF-CEM; in data set [3]) was above 100 µM in each case.
For the molecule `CSc1nc(Nc2ccccc2)c2ccccc2n1`, the GI50 at 72 h in data set [1] was above 100 µM; in data set [2], 54.8 µM. In addition, the LC50 (in data set [1]; in the data set on MCF7; in data set [2]) was above 100 µM in each case. The concentration for total growth inhibition (TGI) (in data set [1]; in the data set on MCF7; in data set [2]; in the data set on HT-29; in the data set on CCRF-CEM; in data set [3]) was above 100 µM each time. Further, the 50% growth inhibitory concentration (GI50) with MCF7 was found to be 78.4 µM; with HT-29, 65.8 µM; in the data set on CCRF-CEM, 74.6 µM; in data set [3], 55.8 µM. The CC50 (with HT-29; in the data set with CCRF-CEM; in data set [3]) was above 100 µM in each case.
As for `[SeH]c1nc(NCc2ccccc2)c2ccccc2n1`, the concentration for 50% growth inhibition (GI50) at 72 h turned out to be 20.8 µM in data set [1] and 3.54 µM in data set [2]. Further, the LC50 (in data set [1]; in the data set with MCF7; in data set [2]) was above 100 µM in each case. In addition, the TGI in data set [1] is 63.63 µM; in the data set with MCF7 it was above 100 µM; in data set [2], above 100 µM; in the data set on HT-29, above 100 µM; in the data set with CCRF-CEM, above 100 µM; in data set [3], above 100 µM. Further, the GI50 with MCF7 is above 100 µM; with HT-29 it was 62.2 µM; with CCRF-CEM, above 100 µM; in data set [3], 31.2 µM. For the same molecule, the CC50 (in the data set with HT-29; in the data set on CCRF-CEM; in data set [3]) was above 100 µM each time.
In the case of `CSc1nc(NCc2ccccc2)c2ccccc2n1`, the GI50 at 72 h in data set [1] was 28.9 µM; in data set [2] it was 38.9 µM. Also, the LC50 (in data set [1]; in the data set on MCF7; in data set [2]) was above 100 µM each time. The concentration for total growth inhibition (TGI) is above 100 µM in data set [1]; 82.8 µM with MCF7; 88.24 µM in data set [2]; above 100 µM in the data set with HT-29; above 100 µM in the data set with CCRF-CEM; 82.3 µM in data set [3]. Moreover, the 50% growth inhibitory concentration (GI50) with MCF7 was determined as 41.5 µM; with HT-29, 36.5 µM; in the data set on CCRF-CEM, 87.9 µM; in data set [3], 37.9 µM. The CC50 (in the data set with HT-29; with CCRF-CEM; in data set [3]) was above 100 µM each time.
`Nc1nc([SeH])nc2ncccc12`: the GI50 at 72 h is 5.2 µM in data set [1] and 5.89 µM in data set [2]. Further, the LC50 in data set [1] was 74.98 µM; in the data set on MCF7 it was above 100 µM; in data set [2], above 100 µM. Besides, the TGI is 31.05 µM in data set [1]; above 100 µM with MCF7; 87.73 µM in data set [2]; 89.6 µM in the data set on HT-29; 61.5 µM in the data set with CCRF-CEM; 96.6 µM in data set [3]. Besides, the GI50 came out at 37.3 µM in the data set on MCF7, 36.3 µM in the data set on HT-29, 30.9 µM in the data set with CCRF-CEM and 44.3 µM in data set [3]. Further, the CC50 is above 100 µM with HT-29, 92.1 µM in the data set with CCRF-CEM and above 100 µM in data set [3].
With `COc1ccc(CNc2nc([Se]C)nc3ccccc23)cc1`, the GI50 at 72 h in data set [1] is 75.6 µM; in data set [2] it was above 100 µM. The LC50 (in data set [1]; in the data set with MCF7; in data set [2]) was above 100 µM each time. Moreover, the TGI is above 100 µM in data set [1]; 98.6 µM in the data set with MCF7; above 100 µM in data set [2]; above 100 µM in the data set with HT-29; above 100 µM in the data set with CCRF-CEM; above 100 µM in data set [3]. Also, the GI50 in the data set with MCF7 is 42.2 µM; in the data set on HT-29, 73.6 µM; with CCRF-CEM, above 100 µM; in data set [3] it was 33 µM. Further, the CC50 (with HT-29; in the data set with CCRF-CEM; in data set [3]) was above 100 µM in each case.
As to `CSc1nc(NCCc2ccccc2)c2ccccc2n1`, the GI50 at 72 h in data set [1] is 8.3 µM; in data set [2], 41.9 µM. Further, the 50% lethal concentration (LC50) was 88.58 µM in data set [1], above 100 µM with MCF7 and above 100 µM in data set [2]. Besides, the TGI in data set [1] was 46.88 µM; in the data set with MCF7 it was above 100 µM; in data set [2], 94.8 µM; in the data set on HT-29, 87.4 µM; in the data set on CCRF-CEM it was 72.8 µM; in data set [3], above 100 µM. For the same molecule, the GI50 with MCF7 is 80.3 µM; in the data set on HT-29 it was 29.2 µM; with CCRF-CEM it was 32.9 µM; in data set [3], 50.6 µM. Further, the CC50 (with HT-29; with CCRF-CEM; in data set [3]) was above 100 µM each time.
`COc1ccc(CNc2nc(S)nc3ccccc23)cc1`: the concentration for 50% growth inhibition (GI50) at 72 h in data set [1] was found to be 7.83 µM; in data set [2] it was 6.13 µM. Besides, the LC50 amounted to 69.23 µM in data set [1], 78.4 µM in the data set with MCF7 and 70.18 µM in data set [2]. The TGI in data set [1] came out at 36.55 µM; in the data set with MCF7, 36.5 µM; in data set [2] it was 32.5 µM; in the data set with HT-29, 28.6 µM; in the data set with CCRF-CEM, 41 µM; in data set [3], 45.5 µM. Further, the GI50 in the data set with MCF7 turned out to be 7.08 µM; in the data set on HT-29, 6.49 µM; with CCRF-CEM, 10.4 µM; in data set [3], 13.5 µM. Also, the CC50 in the data set with HT-29 is 63.9 µM; in the data set on CCRF-CEM, 71.6 µM; in data set [3], 77.6 µM.
With `CSc1ccc(CNc2nc([Se]C)nc3ccccc23)cc1`, the values for the 50% growth inhibitory concentration (GI50) at 72 h in data set [1] and in data set [2] were 37.1 µM and 35.9 µM, respectively. In addition, the LC50 (in data set [1]; with MCF7; in data set [2]) was above 100 µM each time. The total growth inhibition concentration (TGI) was above 100 µM in data set [1]; above 100 µM with MCF7; 78.54 µM in data set [2]; above 100 µM in the data set with HT-29; 86.9 µM with CCRF-CEM; 72.4 µM in data set [3]. For the same molecule, the 50% growth inhibitory concentration (GI50) in the data set with MCF7 came to 54.1 µM; in the data set on HT-29 it was 72.7 µM; in the data set on CCRF-CEM, 48.7 µM; in data set [3], 37.9 µM. The CC50 (in the data set with HT-29; in the data set with CCRF-CEM; in data set [3]) was above 100 µM throughout.
Regarding `COc1ccc(CNc2nc(SC)nc3ncccc23)cc1`, the results for the GI50 at 72 h in data set [1] and in data set [2] were 34.2 µM and 58.5 µM, respectively. For the same molecule, the LC50 (in data set [1]; in the data set on MCF7; in data set [2]) was above 100 µM in each case. Further, the TGI was 69.77 µM in data set [1]; above 100 µM in the data set on MCF7; above 100 µM in data set [2]; above 100 µM in the data set with HT-29; above 100 µM with CCRF-CEM; above 100 µM in data set [3]. Moreover, the GI50 in the data set on MCF7 was 48.1 µM; with HT-29, above 100 µM; in the data set on CCRF-CEM, above 100 µM; in data set [3], above 100 µM. Moreover, the CC50 (in the data set on HT-29; with CCRF-CEM; in data set [3]) was above 100 µM throughout.
As for `CSc1nc(NCCCCc2ccccc2)c2ccccc2n1`, the 50% growth inhibitory concentration (GI50) at 72 h in data set [1] was found to be 28.5 µM; in data set [2] it was 6.81 µM. For the same molecule, the LC50 in data set [1] was 78.6 µM; in the data set on MCF7 it was 95.9 µM; in data set [2], above 100 µM. The TGI in data set [1] was 53.55 µM; in the data set with MCF7 it was 64 µM; in data set [2] it was above 100 µM; in the data set with HT-29 it was above 100 µM; in the data set on CCRF-CEM, above 100 µM; in data set [3], above 100 µM. In addition, the concentration for 50% growth inhibition (GI50) with MCF7 is 32 µM; in the data set on HT-29, above 100 µM; in the data set on CCRF-CEM, 47 µM; in data set [3], above 100 µM. Moreover, the CC50 (in the data set with HT-29; in the data set on CCRF-CEM; in data set [3]) was above 100 µM throughout.
`COc1ccc(CNc2nc(SC)nc3ccccc23)cc1`: the results for the GI50 at 72 h in data set [1] and in data set [2] were 85.6 µM and 21.7 µM, respectively. Also, the LC50 (in data set [1]; with MCF7; in data set [2]) was above 100 µM throughout. Further, the concentration for total growth inhibition (TGI) is above 100 µM in data set [1]; 85.1 µM with MCF7; 96.24 µM in data set [2]; above 100 µM with HT-29; above 100 µM in the data set with CCRF-CEM; above 100 µM in data set [3]. The 50% growth inhibitory concentration (GI50) in the data set with MCF7 was 30.9 µM; in the data set on HT-29 it was 70.2 µM; in the data set on CCRF-CEM, 93.7 µM; in data set [3], 93.7 µM. For the same molecule, the CC50 (in the data set with HT-29; in the data set with CCRF-CEM; in data set [3]) was above 100 µM each time.

These data come from ChEMBL document CHEMBL1926588, “Sulfur and selenium derivatives of quinazoline and pyrido[2,3-d]pyrimidine: synthesis and study of their potential cytotoxic activity in vitro” (Eur J Med Chem, 2012).
